Only some compounds are listed: those with a hit (about 2.6% of all), similar ones and a draw of the others.
SENP7 inh: SENP7 protease inhibition; Q9BQF6; recombinant SENP7, Z-RLRGG-aminoluciferin luminescence, 40 min; inhibition, % at 5 µM; 1.5% of 330,000 active;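 active = inhibition above about 50% at the single test dose, limit read from the data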;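 also: plate controls were DMSO with enzyme for no effect and no enzyme buffer wells for full effect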
SENP1 FRET inh: SENP1 (human) catalytic domain inhibition; Q9P0U3; recombinant SENP1 catalytic domain, CyPet-SUMO1-YPet FRET cleavage; inhibition, % at 10 µM; 0.21% of 360,000 active; AID 624204;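 active = inhibition at least 30% at 10 µM, raw YFP signal under a set limit, fluorescence ratio 0.5 to 1.5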;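 also: 0% = enzyme with DMSO and 100% = no enzyme wells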
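Compound: 10 µM single point, 0.5% DMSO; Test system: hSENP1 catalytic domain, recombinant; Timing: 50 min reaction at room temperature; Technique: FRET, CFP and YFP emission; Control set: no-enzyme wells low, DMSO-plus-enzyme wells high control.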
SENP8 block-1: blocks the human protease SENP8; inhibition, % at 10 µM; AID 2540; 1.2% of 330,000 active; purified SENP8, Z-RLRGG-aminoluciferin cleavage, luminescence; Q96LD8; in the data active = inhibition above about 50%
SENP8 block-2: blocks human SENP8 cleavage of Nedd8 substrate; 0.64% of 360,000 active; inhibition, % at 20 µM; AID 602440; Q96LD8; recombinant SENP8, Nedd8 substrate fluorescence; in the data active = inhibition mostly above about 40%, no sharp cut-off; inactive = mostly below about 27%
SENP6 inh: blocks the human protease SENP6; Q9GZR1; Recombinant SENP6 catalytic domain, aminoluciferin luminescence; inhibition, % at 10 µM; 1.8% of 330,000 active;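 active = inhibition above about 50% at the single tested dose, limit read from the data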;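 also: plate controls were DMSO wells with enzyme for no effect and DMSO wells lacking enzyme for full effect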
Target sequence (Q9GZR1 628-1112 limits assumed): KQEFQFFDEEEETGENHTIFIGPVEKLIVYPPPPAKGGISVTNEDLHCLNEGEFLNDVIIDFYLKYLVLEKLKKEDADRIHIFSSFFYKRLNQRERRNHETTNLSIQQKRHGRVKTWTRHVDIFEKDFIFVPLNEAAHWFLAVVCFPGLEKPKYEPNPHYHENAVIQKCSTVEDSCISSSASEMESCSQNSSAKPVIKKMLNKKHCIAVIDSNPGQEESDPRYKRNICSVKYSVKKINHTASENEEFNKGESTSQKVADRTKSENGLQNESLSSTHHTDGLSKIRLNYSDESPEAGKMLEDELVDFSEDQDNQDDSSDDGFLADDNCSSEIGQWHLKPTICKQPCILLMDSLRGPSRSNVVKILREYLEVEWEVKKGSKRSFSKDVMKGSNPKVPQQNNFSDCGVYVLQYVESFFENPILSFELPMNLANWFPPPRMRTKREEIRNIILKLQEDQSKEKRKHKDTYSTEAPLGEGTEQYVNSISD
Platelet DG rel: modulates dense granule release in human platelets. human platelet-rich plasma, SFLLRN dense granule ATP release, luminescence. inhibition, %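 (compounds screened at 7.5 µM in platelet-rich plasma)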. 0.22% of 300,000 active. AID 1663;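 active = mean replicate score, as percent of positive control, at or above 50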
* hit, by the source's call; / = not tested or not shown.

SMILES	SENP7 inh	SENP1 FRET inh	SENP8 block-1	SENP8 block-2	SENP6 inh	Platelet DG rel
COc1ccccc1C(=O)O/N=C(\N)c1ccc(Cl)cc1	24	2	13	0	-1	2
Cc1ccc(-n2nnc(-c3cccnc3)n2)cc1	17	1	22	5	30	0
COc1cc(OC)cc(C(=O)Nc2ccc(S(=O)(=O)Nc3nc(C)cc(C)n3)cc2)c1	3	1	2	4	10	-9
O=C(CCC1CCN(C(=O)c2cc(C(F)(F)F)ccc2Cl)CC1)NC1CC1	8	2	0	2	15	10
CC1CCN(c2ccc(-c3cccc(NC(=O)C(F)(F)F)c3)nn2)CC1	4	1	49	-108	40	2
COCCCNC(=S)NC1CCCCC1	10	0	5	20	-7	-4
CC1=Nc2cccc3cccc(c23)N1C	-1	-45	-6	44*	-3	10
CCN(CC)CCNC(=O)c1cc([N+](=O)[O-])c(N(C)C)cc1OC	-2	1	-2	31	-2	5
Nc1c(C(=O)Nc2ccc(Cl)c(C(=O)O)c2)sc2nc3c(cc12)CCCC3	-5	-28	-10	-389	-10	7
[O-][N+]1=c2ccc(Nc3ccccc3)cc2=NC12CCCCC2	/	11	/	86*	/	-2
O=C(Nc1cccc(Cl)c1)c1ccc2c(=O)n3c(nc2c1)CCCCC3	80*	-1	64*	-5	84*	6
O=S(=O)(c1ccccc1)c1ccc(NCc2ccco2)cc1	7	-2	6	-92	18	4
COc1cccc2cc(-c3ccnc(N)n3)oc12	53*	-1	21	-436	15	2
Cc1cccc(-c2cnn(-c3cccc([N+](=O)[O-])c3)c2N)c1	2	0	-8	15	5	-2
NC(=O)c1ccsc1NC(=O)c1coc2ccccc2c1=O	79*	2	66*	13	83*	0
CCOc1cc(C2Nc3cccc4cccc(c34)N2)ccc1O	2	-25	2	59*	31	2
Cc1nc(NC(=O)c2ccccc2)sc1-c1csc(Nc2ccc(Cl)cc2Cl)n1	59*	/	33	/	51*	16
CCCn1nnc2ccccc2c1=O	3	-3	-4	24	-13	-3
Cc1ccc(O)c(N=NC2=C(O)CC(C)(C)CC2=O)c1	-4	22	-3	42*	-19	24
CC(=O)C1=CCC(c2ccccc2)N(S(=O)(=O)c2ccccc2)C1 (stereo not drawn)	/	2	/	25	/	/
CCNC1=C(Cl)C(=O)c2ccccc2C1=O	30	1	15	94*	41	-12
O=C(Nc1cccc(Cl)c1)Nc1cccc(C(=O)O)c1	93*	2	87*	26	96*	4
CN(C(=O)CC1C(=O)NCCN1CC1CCCCC1)C1CCOCC1 (stereo not drawn)	-8	-21	-5	-202	17	-15
C#CCOc1ccc(/C=C2/C(=O)N(c3ccc(S(N)(=O)=O)cc3)N=C2C)cc1OC	/	3	/	63*	/	/
COc1ccccc1-c1noc(-c2ccccc2)n1	93*	3	87*	17	92*	12
SMILES	SENP7 inh	SENP1 FRET inh	SENP8 block-1	SENP8 block-2	SENP6 inh	Platelet DG rel
CC1CN=C(c2ccccc2)O1 (stereo not drawn)	/	2	/	12	/	/
CCOC(=O)NC(=O)/C(C#N)=N\Nc1ccc(Cl)cc1	-9	1	-4	43*	-8	3
Cn1c(SCC(=O)Nc2ccc(Cl)cc2F)nnc1-c1ccco1	3	1	-1	3	7	-3
O=C1NNC(c2ccccc2)=N/C1=C\c1ccccc1Cl	/	2	/	117*	/	/
O=C(NC(=S)NC1CCS(=O)(=O)C1)c1ccccc1 (stereo not drawn)	-3	1	1	8	0	4
COc1ccc(F)cc1CN1CCN(C(=O)CCC(=O)Nc2nnc(C3CCCCC3)s2)CC1	5	1	1	10	4	-4
CCOC(=O)Cn1c2ccccc2c2nc(C)sc21	-7	-1	2	18	15	-7
Cc1cc(C(=O)N2CCC2(C)C(=O)Nc2cccc3ccccc23)nn1C (stereo not drawn)	/	3	/	15	/	/
Cc1nn(-c2ccccc2)c(N)c1N=Nc1cccc(S(=O)(=O)N2CCOCC2)c1	2	-1	1	41*	3	16
O=[N+]([O-])c1ccc(CCNc2cccc3ccccc23)c([N+](=O)[O-])c1	12	0	36	-25	55*	-9
COC1=CC(=O)c2ccccc2C1=O	18	2	51*	-221	56*	/
Nc1nonc1C(=O)N/N=C/c1ccc(-c2cccc(C(=O)O)c2)o1	3	/	27	/	58*	10
CCOc1ccc(NC(=O)Nc2cccc(C(=O)O)c2)cc1	99*	0	97*	-5	99*	5
O=C1/C(=C/c2ccc(O)c([N+](=O)[O-])c2)SC(=S)N1Cc1ccccc1	30	38*	92*	41*	95*	5
O=C(Nc1ccccc1)Nc1ccc(-n2ccc(C(F)(F)F)n2)cc1	58*	0	57*	8	71*	15
Cc1ccc(C(=O)Nc2cnc3ccccc3c2)cc1	98*	0	94*	2	97*	/
O=C(NCCCl)c1ccc(OCc2ccccc2)cc1Cl	11	-1	-4	15	14	-29
CC(=O)Nc1ccc(NC(=O)CC(C)n2ccnc2)cc1 (stereo not drawn)	-6	1	-9	17	-8	-2
Cc1ccc(NS(=O)(=O)c2ccc(C)c(C(=O)Nc3ccc(S(=O)(=O)Nc4onc(C)c4C)cc3)c2)cc1	/	3	/	6	/	/
O=c1c2c([nH]n1-c1ccccc1)CCSC2	-2	1	-5	46*	9	-2
C/C(=N\NC(=O)c1nnn(-c2nonc2N)c1CN(C)c1ccccc1)c1cccs1	-17	2	0	4	-13	-3
CSc1cccc(NC(=O)C(=O)NCc2ccccc2)c1	-2	0	-3	21	-14	6
O=C(Nc1ccc(N=Nc2ccccc2)cc1)c1ccccc1Cl	2	2	-23	51*	-2	-15
O=C(N/N=C1/C(=O)c2cccc3cccc1c23)c1ccc(Cl)cc1	-7	0	-1	48*	-35	5
Nc1cc(C(=O)O)c(N)c2c1C(=O)c1ccccc1C2=O	11	8	23	51*	59*	2
Cn1c(NCCN2CCCC2)nc2cc(-c3ccccc3)sc2c1=O	/	0	/	-144	/	/

Bioassay records as filed in PubChem.
